“And” between values parts separate entries of the source, which are not always exact repeats. Identical values can stand only once.

Assay [1] concerns TNFα-induced NF-κB activation. Description: suppression of TNFα-induced NF-κB activation in HEK-Blue CD40L sensor cells. The class given is cell-based, human. The following applies: for IC50: Homo sapiens, HEK-Blue, 20 h, read-out: TNFα, IC50; for rRBATNFα: relative potency from TNFα IC50, DEX = 100. In short, it runs like this: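 Cells used: HEK293 stably expressing human CD40 and an NF-κB/AP-1-inducible SEAP, seeded at about 5 × 10⁴ cells/well in 1% FBS DMEM. TNFα (3 ng/mL) added with test compound at 0, 0.01, 0.1, 1.0, 10, 100 or 1000 nM; incubated 20 h at 37°C, 5% CO₂. SEAP quantified with QUANTI-Blue at 620–655 nm. Five independent experiments, triplicates or quadruplicates. Percent suppression fitted to a Hill equation (bottom zero; shared Emax and nH).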

The subject of assay [2] is CD40L-induced NF-κB activation. As to the kind of experiment: suppression of CD40L-induced NF-κB activation in HEK-Blue CD40L sensor cells. The settings on record: for IC50: Homo sapiens, HEK-Blue, 30 h, read-out: CD40L, IC50; for CD40L/TNFα pot.: potency ratio of CD40L assay vs TNFα assay; for rRBACD40L: relative potency from CD40L IC50, DEX = 100. The assay is classed as cell-based, human. In short, it runs like this: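 Reporter HEK293 cells (human CD40; NF-κB/AP-1-driven SEAP) at about 5 × 10⁴ cells/well in 1% FBS DMEM. Stimulated with CD40L (CD154, 25 ng/mL) plus test compound at 0–1000 nM (10-fold steps) for 30 h at 37°C, 5% CO₂. SEAP read by QUANTI-Blue at 620–655 nm. Five independent experiments in triplicate or quadruplicate. Percent suppression vs stimulation alone fitted to a Hill model (bottom fixed at zero; Emax and nH shared).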

Assay [3] deals with glucocorticoid receptor (GR). The following applies: cited from earlier work; for Kd: read-out: Kd,lit, consensus average of published GR binding values; for rRBAlit: relative receptor binding affinity, DEX = 100.
A further assay concerns the target CD40 (Homo sapiens) (UniProt P25942). The following applies: cited from earlier work.
A further assay deals with CD40. The settings on record: read-out: Kd CD40L – CD40; cell-free binding; cited from earlier work.
Assay [4] deals with NF-κB activation in HEK-Blue CD40L sensor cells. Description: ligand-induced NF-κB activation of HEK-Blue CD40L sensor cells. The assay is classed as cell-based, human. The settings on record: one-site specific binding model. The essentials:
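HEK293 cells stably carrying human CD40 and a SEAP reporter under the IFN-β minimal promoter with five NF-κB and five AP-1 sites. Grown in DMEM (4.5 g/L glucose, 10% FBS, 2 mM L-glutamine), then resuspended in 1% FBS medium. Stimulated with FLAG-tagged TNFα or CD40L (CD154) over a concentration series. SEAP measured with QUANTI-Blue at 620–655 nm; data fitted with a one-site specific binding model.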

Another assay addresses TNF-R1. The settings on record: read-out: Kd TNFα – TNF-R1; cell-free binding; cited from earlier work.

UniProt P25942, sequence (P25942 21-277): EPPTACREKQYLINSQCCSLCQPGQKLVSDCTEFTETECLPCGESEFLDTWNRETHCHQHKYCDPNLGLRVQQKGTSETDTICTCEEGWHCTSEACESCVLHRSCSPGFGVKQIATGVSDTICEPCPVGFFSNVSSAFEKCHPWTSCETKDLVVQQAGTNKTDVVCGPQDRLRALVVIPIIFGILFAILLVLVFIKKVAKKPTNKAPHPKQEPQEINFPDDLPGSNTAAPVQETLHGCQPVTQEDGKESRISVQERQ
CD40L, sequence (P29965 113-261): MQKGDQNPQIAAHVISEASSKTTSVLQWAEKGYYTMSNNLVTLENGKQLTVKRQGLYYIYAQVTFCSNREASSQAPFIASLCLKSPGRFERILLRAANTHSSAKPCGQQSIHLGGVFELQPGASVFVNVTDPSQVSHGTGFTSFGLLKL

Broadly, the IC50 is the concentration that inhibits the measured activity by half. With `CCC(=O)OCC(=O)[C@@]1(OC(=O)CC)[C@@H](C)C[C@H]2[C@@H]3CCC4=CC(=O)C=C[C@]4(C)[C@@]3(Cl)[C@@H](O)C[C@@]21C` [BDP, beclomethasone dipropionate], in assay [1], the IC50 was found to be 100 pM and the rRBATNFα is reported as 2952.7. In addition, in assay [2], the 50% inhibitory concentration (IC50) came to 220 pM, the CD40L/TNFα pot. turned out to be 0.46 and the rRBACD40L stood at 872.2.

In general, Kd refers to the constant that tells how readily two partners part at equilibrium. With `CCC(=O)O[C@]1(C(=O)CCl)[C@@H](C)C[C@H]2[C@@H]3CCC4=CC(=O)C=C[C@]4(C)[C@@]3(F)[C@@H](O)C[C@@]21C` [CP, clobetasol propionate], in assay [1], the IC50 stood at 20 pM and the rRBATNFα turned out to be 13074.5. Further, in assay [3], the Kd is 100 pM and the rRBAlit is reported as 6300.0. Besides, in assay [2], the IC50 is 10 pM, the CD40L/TNFα pot. was determined as 1.62 and the rRBACD40L was 13653.4.

Turning to `C[C@@H]1C[C@H]2[C@@H]3CCC4=CC(=O)C=C[C@]4(C)[C@@]3(F)[C@@H](O)C[C@]2(C)[C@@]1(O)C(=O)CO` [DEX, dexamethasone], in assay [1], the IC50 is 2930 pM and the rRBATNFα was determined as 100.0. For the same compound, in assay [3], the rRBAlit is given as 100.0. In addition, in assay [2], the IC50 was determined as 1890 pM, the CD40L/TNFα pot. stood at 1.55 and the rRBACD40L was found to be 100.0.

For the compound `C[C@]12CCC(=O)C=C1CC[C@@H]1[C@@H]2[C@@H](O)C[C@@]2(C)[C@H]1CC[C@]2(O)C(=O)CO` [HC, hydrocortisone], in assay [1], the IC50 turned out to be 15500 pM and the rRBATNFα is reported as 18.9. The rRBAlit in assay [3] is listed as 10. Also, in assay [2], the 50% inhibitory concentration (IC50) turned out to be 540 pM, the CD40L/TNFα pot. is reported as 28.75 and the rRBACD40L worked out at 350.3.

For `CCOC(=O)O[C@]1(C(=O)OCCl)CC[C@H]2[C@@H]3CCC4=CC(=O)C=C[C@]4(C)[C@H]3[C@@H](O)C[C@@]21C` [LE, loteprednol etabonate], in assay [1], the IC50 worked out at 790 pM and the rRBATNFα worked out at 372.6. Moreover, in assay [3], the Kd was 4390 pM and the rRBAlit is 150.0. Also, in assay [2], the IC50 turned out to be 60 pM, the CD40L/TNFα pot. is 13.96 and the rRBACD40L came out at 3357.0.

Regarding `C[C@]12C=CC(=O)C=C1CC[C@@H]1[C@@H]2[C@@H](O)C[C@@]2(C)[C@H]1CC[C@]2(O)C(=O)CO` [PRED, prednisolone], in assay [1], the IC50 is 14200 pM and the rRBATNFα was 20.6. Moreover, in assay [3], the “GR rRBA” value is “≈ 20 % of dexamethasone” and the rRBAlit is recorded as 19.0. Further, in assay [2], the IC50 came to 300 pM, the CD40L/TNFα pot. turned out to be 47.49 and the rRBACD40L was found to be 632.9.

Turning to `CC1(C)O[C@@H]2C[C@H]3[C@@H]4CCC5=CC(=O)C=C[C@]5(C)[C@@]4(F)[C@@H](O)C[C@]3(C)[C@]2(C(=O)CO)O1` [TA, triamcinolone acetonide], in assay [1], the IC50 was determined as 760 pM and the rRBATNFα came out at 387.4. Further, in assay [3], the Kd is 2440 pM and the rRBAlit is listed as 270.0. In assay [2], the IC50 is 430 pM, the CD40L/TNFα pot. stood at 1.77 and the rRBACD40L turned out to be 442.1.

On to CD40L (from UniProt P29965), for which the Kd with CD40 (Homo sapiens) was 1000 pM.

“CD40L: FLAG-tagged ligand used for stimulation in the cell assays (Axxora)”: the Kd on CD40 was approximately 1000 pM. The “median effective concentration (EC50) for NF-κB activation” value in assay [4] is 0.041 µg/mL and ~0.04 µg/mL.

For TNFα, in assay [4], the “median effective concentration (EC50) for NF-κB activation” value was 0.0027 µg/mL and ~0.003 µg/mL. The Kd at TNF-R1 was approximately 500 pM.

The values are drawn from PMC4049353 (Steroids, 2014).
